Tests used:
[1] = tested on: DNA topoisomerase 1 (Bos taurus); test: Effect on Topo-I-mediated relaxation of supercoiled pUC19 plasmid DNA in calf thymus at 100 uM
[2] = tested on: PC-3; test: Antiproliferative activity measured against PC-3 human prostate adenocarcinoma; format: functional, cell-based; conditions: PC-3, Prostate gland
Summary of the method: (§1)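 Cells seeded 24 h before treatment (3000/well A427, MCF7mdr, K562adr; 1500/well PC-3) in DMEM with 10% heat-inactivated FCS, penicillin/streptomycin, 2 mM glutamine. Drug from DMSO (0.1% final) at 5 × 10^-13 to 1 × 10^-6 M final, 72 h exposure. Viability by WST-1 formazan colorimetry. Two experiments, eight determinations per concentration. IC50 by linear regression on linear part of sigmoid.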

[3] = tested on: A-427; test: Antiproliferative activity measured against A427 human lung carcinoma; format: functional, cell-based
Summary of the method: as §1

[4] = tested on: HT-29; test: Antitumor activity was measured on HT-29 xenografts after 0.625 mg/kg ip dose; toxic dose; format: functional, organism-based; design: dose 0.625 mg/kg; conditions: Homo sapiens
Summary of the method: (§2)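 Female NCr nu/nu athymic mice, 4-6 weeks old, given sc HT-29 cells (5 × 10^6/animal, left dorsum). Randomised at day 10 at about 175 mm³ mean tumour (5/treated group, 10 controls). Drug in DMSO (3%)/Tween 20 (2%)/0.9% NaCl given ip daily, 4 days on/3 off, ×3 (12 injections). Caliper volume (w²l)/2 three times weekly with body weight. T-C delay in days to reach 250% of starting volume.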

[5] = tested on: HT-29; test: Antitumor activity was measured on HT-29 xenografts after 0.32 mg/kg ip dose.; format: functional, Homo sapiens; conditions: route intraperitoneal
Summary of the method: as §2

[6] = tested on: K562; test: Antiproliferative activity measured against K562adr leukemia cells.; format: functional, cell-based; conditions: Homo sapiens
Summary of the method: as §1

[7] = tested on: HT-29; test: Antitumor activity was measured on HT-29 xenografts after 0.16 mg/kg ip dose.; format: functional, Homo sapiens; conditions: route intraperitoneal
Summary of the method: as §2

[8] = tested on: MCF7; test: Antiproliferative activity measured against MCF-7-mdr cells.; format: functional, cell-based; conditions: Homo sapiens
Summary of the method: as §1

[9] = tested on: HT-29; test: Antitumor activity was measured on HT-29 xenografts after 1.25 mg/kg ip dose; td = ' toxic dose'; format: functional, organism-based; design: dose 1.25 mg/kg; conditions: Homo sapiens
Summary of the method: as §2

[10] = tested on: HT-29; test: Antitumor activity was measured on HT-29 xenografts after 0.625 mg/kg ip dose.; format: functional, Homo sapiens; conditions: route intraperitoneal
Summary of the method: as §2

[11] = tested on: HT-29; test: Antitumor activity was measured on HT-29 xenografts after 0.625 mg/kg ip dose; td = 'toxic dose'; format: functional, organism-based; design: dose 0.625 mg/kg; conditions: Homo sapiens
Summary of the method: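 Female NCr nu/nu athymic mice, 4-6 weeks old, bearing sc HT-29 tumours (5 × 10⁶ cells, left dorsal surface). Dosing began at about 175 mm³ (day 10), 5 mice per group and 10 controls. Drug given ip in DMSO (3%)/Tween 20 (2%)/0.9% NaCl, daily 4 days on/3 off, three cycles. Calipers three times weekly; T-C growth delay in days to reach 250% of starting volume.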

[12] = tested on: HT-29; test: Antitumor activity was measured on HT-29 xenografts after 2.5 mg/kg ip dose; td =' toxic dose'; format: functional, organism-based; design: dose 2.5 mg/kg; conditions: Homo sapiens
Summary of the method: as §2

[13] = tested on: HT-29; test: Antitumor activity was measured on HT-29 xenografts after 1.25 mg/kg ip dose.; format: functional, Homo sapiens; conditions: route intraperitoneal
Summary of the method: as §2

Structure (SMILES)	Relaxed DNA [1] [%]	IC50 [2] [nM]	IC50 [3] [nM]	IC50 [6] [nM]	IC50 [8] [nM]	other results
CC[C@]1(O)CC(=O)OCc2c1cc1n(c2=O)Cc2cc3ccccc3nc2-1	100	–	–	–	–	–
CCC1(O)CC(=O)OCc2c1cc1n(c2=O)Cc2cc3cc(C)c(F)cc3nc2-1 (stereo unspecified)	18	< 0.001	0.00081	14	0.01	Tumor growth delay [4]: Toxic; Tumor growth delay [5]: 7 days; Tumor growth delay [7]: 4 days
CCC1(O)CC(=O)OCc2c1cc1n(c2=O)Cc2cc3cc(Cl)ccc3nc2-1 (stereo unspecified)	57	18	0.36	2.6	1.3	–
CCc1c2c(nc3ccccc13)-c1cc3c(c(=O)n1C2)COC(=O)CC3(O)CC (stereo unspecified)	34	28	–	33	21	–
CC[C@@]1(O)C(=O)OCc2c1cc1n(c2=O)Cc2cc3ccccc3nc2-1 [CAMPTOTHECIN]	–	57	24	57	3.1	Tumor growth delay [9]: Toxic; Tumor growth delay [10]: 4 days
CCC1(O)CC(=O)OCc2c1cc1n(c2=O)Cc2cc3ccccc3nc2-1 (stereo unspecified)	60	60	12	47	21	–
COc1cc([C@@H]2c3cc4c(cc3[C@@H](O[C@@H]3O[C@@H]5CO[C@@H](C)O[C@H]5[C@H](O)[C@H]3O)[C@H]3COC(=O)[C@H]23)OCO4)cc(OC)c1O [ETOPOSIDE]	–	2300	–	–	67000	–
CC[C@@]1(O)CC(=O)OCc2c1cc1n(c2=O)Cc2cc3ccccc3nc2-1	45	–	–	–	–	–
CCC1(O)CC(=O)OCc2c1cc1n(c2=O)Cc2cc3cc(F)c(F)cc3nc2-1 (stereo unspecified)	56	0.001	0.1	66	–	Tumor growth delay [5]: 25 days; Tumor growth delay [7]: 8 days; Tumor growth delay [11]: Toxic dose
CCC1(O)CC(=O)OCc2c1cc1n(c2=O)Cc2cc3cc(C)c(Cl)cc3nc2-1 (stereo unspecified)	59	3.6	0.031	2.9	–	–
CCC1(O)CC(=O)OCc2c1cc1n(c2=O)Cc2cc3cc(OC)c(F)cc3nc2-1 (stereo unspecified)	26	< 0.001	0.0083	18	2.2	Tumor growth delay [4]: Toxic; Tumor growth delay [5]: 12 days; Tumor growth delay [7]: 4 days
CC[C@@]1(O)C(=O)OCc2c1cc1n(c2=O)Cc2cc3c(CN(C)C)c(O)ccc3nc2-1 [TOPOTECAN]	–	160	49	1100	420	–
CCC1(O)CC(=O)OCc2c1cc1n(c2=O)Cc2cc3cc(F)c(Cl)cc3nc2-1 (stereo unspecified)	61	12	0.023	20	1.7	Tumor growth delay [12]: Toxic dose; Tumor growth delay [5]: 1 days; Tumor growth delay [10]: 2 days; Tumor growth delay [13]: 7 days
COc1cccc2c1C(=O)c1c(O)c3c(c(O)c1C2=O)C[C@@](O)(C(=O)CO)C[C@@H]3O[C@H]1C[C@H](N)[C@H](O)[C@H](C)O1 [DOXORUBICIN]	–	390	–	15000	–	–
CCC1(O)CC(=O)OCc2c1cc1n(c2=O)Cc2cc3cc4c(cc3nc2-1)OCCO4 (stereo unspecified)	50	–	–	–	–	–
CCC1(O)CC(=O)OCc2c1cc1n(c2=O)Cc2cc3cc(F)ccc3nc2-1 (stereo unspecified)	47	0.58	7.7	63	–	–
CCC1(O)CC(=O)OCc2c1cc1n(c2=O)Cc2cc3cc4c(cc3nc2-1)OCO4 (stereo unspecified)	58	< 0.001	0.62	37	0.55	–
